Results on seven compounds are retold here after ChEMBL document CHEMBL1144051, “Structural considerations of NK109, an antitumor benzo[c]phenanthridine alkaloid” (J Nat Prod, 1999).

Values after ≈ are worked out from the molar mass of the structure shown.

One series deals with HeLa. As to the kind of experiment: Growth inhibition of human HeLa S3 cells after 72 hrs. In kind it is functional, cell-based. The essentials: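 HeLa S3 in Eagle's MEM with 10% calf serum and 60 µg/mL kanamycin, 37 °C, 5% CO2; seeded, grown 24 h, then exposed 72 h to compound diluted in 5% glucose at 0.01–10 µg/mL. Nuclei stained with methylene blue, cell number read at 660 nm; IC50 from growth rate relative to control.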

Series [1] has as its system P388. As to the kind of experiment: Antitumor activity against mouse P388 cells xenografted CDF1 mouse at 75 mg/kg, iv administered on day 1 after 30 days relative to control. In kind it is functional. Put shortly:
(§1)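 Female CDF1 mice, 6 weeks old, five per group, inoculated iv with P-388 leukemia cells (1 × 10^5 cells/body) on day 0; cells maintained by ip passage in DBA/2 mice. Single tail-vein injection on day 1 (0.1 mL per 10 g), vehicle 5% glucose or EtOH–Cremophore (1:1) diluted in 5% glucose. Followed 30 days; T/C (%) from median survival time, treated versus control.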

Series [2] concerns Mus musculus. The series can be described thus: Toxicity against mouse P388 cells xenografted CDF1 mouse assessed as survival time at 50 mg/kg, iv. To be noted: in vivo. Also noted: dose 50 mg/kg, route intravenous. In kind it is organism-based. The essentials: as §1
In series [3] the test system is P388. The series can be described thus: Antitumor activity against mouse P388 cells xenografted CDF1 mouse at 50 mg/kg, iv administered on day 1 after 30 days relative to control. In kind it is functional. Put shortly: as §1
For series [4], the system named is Mus musculus. The series can be described thus: Toxicity against mouse P388 cells xenografted CDF1 mouse assessed as survival time at 25 mg/kg, iv. In kind it is organism-based. Also on record: dose 25 mg/kg, route intravenous. To be noted: in vivo. Put shortly: as §1
For series [5], the system named is P388. As to the kind of experiment: Antitumor activity against mouse P388 cells xenografted CDF1 mouse at 25 mg/kg, iv administered on day 1 after 30 days relative to control. In kind it is functional. The essentials: as §1
In series [6] the test system is Mus musculus. As to the kind of experiment: Toxicity against mouse P388 cells xenografted CDF1 mouse assessed as survival time at 75 mg/kg, iv. The class given is organism-based. The settings on record: in vivo. Also on record: dose 75 mg/kg, route intravenous. Put shortly: as §1
The subject of series [7] is Mus musculus. The series can be described thus: Toxicity against mouse P388 cells xenografted CDF1 mouse assessed as survival time at 150 mg/kg, iv. In kind it is organism-based. Also on record: dose 150 mg/kg, route intravenous. The settings on record: in vivo. The essentials: as §1
In series [8] the test system is P388. As to the kind of experiment: Antitumor activity against mouse P388 cells xenografted CDF1 mouse at 150 mg/kg, iv administered on day 1 after 30 days relative to control. The class given is functional. Put shortly:
as §1

Series [9] relates to Mus musculus. The series can be described thus: Toxicity in mouse P388 cells xenografted CDF1 mouse assessed as decrease in body weight at 150 mg/kg, iv administered on day 1 after 30 days. The class given is organism-based. Also on record: dose 150 mg/kg, route intravenous. To be noted: in vivo, 720 h. Put shortly: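 Female CDF1 mice, 6 weeks old, five per group, given P-388 cells iv (1 × 10^5 cells/body) on day 0, then a single tail-vein dose on day 1 in 5% glucose or EtOH–Cremophore (1:1) diluted in 5% glucose. Body weight tracked against untreated controls, reported as mean with s.e.mean.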

A short description of series [10]: Dissociation constant, pKa of the compound. The class given is physicochemical.
Series [11] relates to P388. The series can be described thus: Antitumor activity against mouse P388 cells xenografted CDF1 mouse at 12.5 mg/kg, iv administered on day 1 after 30 days relative to control. In kind it is functional. The essentials:
as §1

Series [12] deals with Mus musculus. The series can be described thus: Toxicity against mouse P388 cells xenografted CDF1 mouse assessed as survival time at 12.5 mg/kg, iv. In kind it is organism-based. Also noted: dose 12.5 mg/kg, route intravenous. To be noted: in vivo. Put shortly:
as §1

Series [13] has as its system P388. The series can be described thus: Antitumor activity against mouse P388 cells xenografted CDF1 mouse at 6.25 mg/kg, iv administered on day 1 after 30 days relative to control. In kind it is functional. Put shortly: as §1
The test system of series [14] is Mus musculus. As to the kind of experiment: Toxicity against mouse P388 cells xenografted CDF1 mouse assessed as survival time at 6.25 mg/kg, iv. The class given is organism-based. To be noted: in vivo. Also noted: dose 6.25 mg/kg, route intravenous. The essentials:
as §1

The compound `COc1cc2c(ccc3c4cc(OC)c(OC)cc4c[n+](C)c23)cc1O.[Cl-]` [FAGARONINE] displayed a 50% inhibitory concentration (IC50) in the series with HeLa of 0.39 µg/mL. Also, the figures for the T/C in the series on P388 [1], with P388 [3] and in the series on P388 [5] were 14%, 102% and 102%, respectively. The MSD is 9.5 days in the series with Mus musculus [2], 9.5 days with Mus musculus [4] and 1.3 days in the series with Mus musculus [6].

In the case of `COc1ccc2c(c[n+](C)c3c4cc5c(cc4ccc23)OCO5)c1O.O.O.O=S(=O)([O-])O`, 0.08 µg/mL corresponded to half-maximal inhibition in the series with HeLa (IC50). Besides, the T/C in the series on P388 [1] worked out at 159%; in the series on P388 [8], 261%; with P388 [3] it was 147%. Also, the MSD was found to be 23.5 days in the series with Mus musculus [7], 13.2 days with Mus musculus [2] and 14.3 days with Mus musculus [6]. For the same compound, the Activity result with Mus musculus [9] is “Toxic”. In [10], this compound came in with a pKa of 5.3.

`COc1cc2c[n+](C)c3c4cc5c(cc4ccc3c2cc1OC)OCO5.[Cl-]` [NITIDINE CHLORIDE] gave an IC50 in the series on HeLa of 0.05 µg/mL. The T/C was found to be 46% in the series on P388 [1], 102% in the series on P388 [3] and 108% with P388 [5]. In addition, the figures for the MSD in the series with Mus musculus [2], with Mus musculus [4] and with Mus musculus [6] were 9.5 days, 10 days and 4.3 days, respectively.

For the compound `C[n+]1cc2c3c(ccc2c2ccc4cc5c(cc4c21)OCO5)OCO3.[Cl-]` [SANGUINARIUM CHLORIDE], 0.16 µg/mL corresponded to half-maximal inhibition in the series on HeLa (IC50). The T/C in the series with P388 [11] is 102%; in the series with P388 [3] it was 12%; in the series with P388 [5] it was 25%. For the same compound, the MSD stood at 9.5 days in the series on Mus musculus [12], 1.1 days in the series with Mus musculus [2] and 2.3 days with Mus musculus [4].

For `COc1ccc2c(c[n+](C)c3c4cc5c(cc4ccc23)OCO5)c1OC.[Cl-]` [CHELERYTHRINE CHLORIDE], the IC50 in the series with HeLa turned out to be 1.24 µg/mL. Further, the T/C is on record as 111% with P388 [11], 111% in the series on P388 [13] and 12% with P388 [5]. The results for the MSD in the series on Mus musculus [12], in the series on Mus musculus [4] and in the series with Mus musculus [14] were 10 days, 1.1 days and 10 days, respectively.

Compound `COc1ccc2c(c1O)CN(C)c1c-2ccc2cc3c(cc12)OCO3` showed a half-maximal inhibitory concentration (IC50) in the series on HeLa of 16.2 µg/mL (≈ 48.3 µM).

`COc1c(O)ccc2c1c[n+](C)c1c3cc4c(cc3ccc21)OCO4.[Cl-]` [FAGARIDINE HYDROCHLORIDE] returned an IC50 in the series with HeLa of 3.99 µg/mL.
